Experimental data from ChEMBL document CHEMBL4270616, “Asymmetrical meta-methoxylated diarylpentanoids: Rational design, synthesis and anti-cancer evaluation in-vitro” (Eur J Med Chem, 2018).

Legend:
[1] = tested on: A549; experiment: Cytotoxicity against human A549 cells after 72 hrs by MTT assay; format: functional, cell-based; conditions: A549, 72 h
Method in brief: (§1)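 Tumour lines kept in DMEM with 10% FBS and 1% penicillin/streptomycin at 37°C, 5% CO2. Seeded at 1500-5000 cells/well by doubling time and size, 24 h, then compound in DMSO-containing medium (final DMSO 0.1%) for 72 h. MTT (5 mg/mL) 4 h at 37°C, DMSO solubilisation, absorbance at 570 nm.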

[2] = Cytotoxicity against human EJ28 cells after 72 hrs by MTT assay; format: functional, cell-based; conditions: EJ-28, 72 h; method in brief: as §1
[3] = tested on: NHDF; experiment: Cytotoxicity against NHDF after 72 hrs by MTT assay; format: cell-based; conditions: Homo sapiens
Method in brief: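 NHDF grown in DMEM with 5% FBS at 37°C, 5% CO2. Seeded at 1500-5000 cells/well, 24 h, then compound added in DMSO-containing medium (final DMSO 0.1%) for 72 h. MTT (5 mg/mL in medium) added for 4 h at 37°C, formazan dissolved in DMSO, absorbance read at 570 nm.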

[4] = tested on: SW-620; experiment: Cytotoxicity against human SW620 cells assessed as inhibition of cell proliferation at 20 uM after 72 hrs by MTT assay relative to control; format: functional; conditions: SW-620, 72 h
Method in brief: (§2)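 Single-concentration screen at 20 μM with 72 h exposure in DMEM with 10% FBS, final DMSO 0.1%. Read-out was MTT (5 mg/mL, 4 h, 37°C), DMSO solubilisation and absorbance at 570 nm, expressed as percent inhibition. Lines reaching a threshold percentage went on to IC50 determination.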

[5] = tested on: A549; experiment: Cytotoxicity against human A549 cells assessed as inhibition of cell proliferation at 20 uM after 72 hrs by MTT assay relative to control; format: functional; conditions: A549, 72 h; method in brief: as §2
[6] = tested on: MCF7; experiment: Cytotoxicity against human MCF7 cells assessed as inhibition of cell proliferation at 20 uM after 72 hrs by MTT assay relative to control; format: functional; conditions: MCF7, 72 h; method in brief: as §2
[7] = tested on: SW-620; experiment: Induction of apoptosis in human SW620 cells assessed as live cells at 1.25 uM after 24 hrs by Annexin V-FITC/propidium iodide staining based flow cytometry (reference value: 97.03%); format: functional
[8] = tested on: SW-620; experiment: Induction of apoptosis in human SW620 cells assessed as early apoptotic cells at 1.25 uM after 24 hrs by Annexin V-FITC/propidium iodide staining based flow cytometry (reference value: 2.35%); format: functional
[9] = tested on: SW-620; experiment: Induction of apoptosis in human SW620 cells assessed as live cells at 2.5 uM after 24 hrs by Annexin V-FITC/propidium iodide staining based flow cytometry (reference value: 97.03%); format: functional
[10] = tested on: SW-620; experiment: Induction of apoptosis in human SW620 cells assessed as late apoptotic cells at 2.5 uM after 24 hrs by Annexin V-FITC/propidium iodide staining based flow cytometry (reference value: 0.43%); format: functional
[11] = tested on: SW-620; experiment: Induction of apoptosis in human SW620 cells assessed as live cells at 5 uM after 24 hrs by Annexin V-FITC/propidium iodide staining based flow cytometry (reference value: 97.03%); format: functional
[12] = tested on: SW-620; experiment: Induction of apoptosis in human SW620 cells assessed as live cells at 10 uM after 24 hrs by Annexin V-FITC/propidium iodide staining based flow cytometry (reference value: 97.03%); format: functional
[13] = tested on: SW-620; experiment: Induction of apoptosis in human SW620 cells assessed as necrotic cells at 10 uM after 24 hrs by Annexin V-FITC/propidium iodide staining based flow cytometry (reference value: 0.15%); format: functional
[14] = tested on: SW-620; experiment: Induction of apoptosis in human SW620 cells assessed as late apoptotic cells at 2.5 uM after 48 hrs by Annexin V-FITC/propidium iodide staining based flow cytometry (reference value: 0.2%); format: functional
[15] = tested on: SW-620; experiment: Induction of apoptosis in human SW620 cells assessed as live cells at 5 uM after 48 hrs by Annexin V-FITC/propidium iodide staining based flow cytometry (reference value: 96.26%); format: functional
[16] = tested on: SW-620; experiment: Induction of apoptosis in human SW620 cells assessed as early apoptotic cells at 5 uM after 48 hrs by Annexin V-FITC/propidium iodide staining based flow cytometry (reference value: 2.75%); format: functional
[17] = tested on: SW-620; experiment: Induction of apoptosis in human SW620 cells assessed as late apoptotic cells at 5 uM after 48 hrs by Annexin V-FITC/propidium iodide staining based flow cytometry (reference value: 0.2%); format: functional
[18] = tested on: SW-620; experiment: Induction of apoptosis in human SW620 cells assessed as necrotic cells at 5 uM after 48 hrs by Annexin V-FITC/propidium iodide staining based flow cytometry (reference value: 0.23%); format: functional
[19] = tested on: SW-620; experiment: Induction of apoptosis in human SW620 cells assessed as live cells at 1.25 uM after 72 hrs by Annexin V-FITC/propidium iodide staining based flow cytometry (reference value: 97.34%); format: functional
[20] = tested on: SW-620; experiment: Induction of apoptosis in human SW620 cells assessed as early apoptotic cells at 1.25 uM after 72 hrs by Annexin V-FITC/propidium iodide staining based flow cytometry (reference value: 2.1%); format: functional
[21] = tested on: SW-620; experiment: Induction of apoptosis in human SW620 cells assessed as late apoptotic cells at 1.25 uM after 72 hrs by Annexin V-FITC/propidium iodide staining based flow cytometry (reference value: 0.29%); format: functional
[22] = tested on: SW-620; experiment: Induction of apoptosis in human SW620 cells assessed as necrotic cells at 1.25 uM after 72 hrs by Annexin V-FITC/propidium iodide staining based flow cytometry (reference value: 0.27%); format: functional
[23] = tested on: SW-620; experiment: Induction of apoptosis in human SW620 cells assessed as live cells at 2.5 uM after 72 hrs by Annexin V-FITC/propidium iodide staining based flow cytometry (reference value: 97.34%); format: functional
[24] = tested on: SW-620; experiment: Induction of apoptosis in human SW620 cells assessed as early apoptotic cells at 2.5 uM after 72 hrs by Annexin V-FITC/propidium iodide staining based flow cytometry (reference value: 2.1%); format: functional
[25] = tested on: SW-620; experiment: Induction of apoptosis in human SW620 cells assessed as late apoptotic cells at 2.5 uM after 72 hrs by Annexin V-FITC/propidium iodide staining based flow cytometry (reference value: 0.29%); format: functional
[26] = tested on: SW-620; experiment: Induction of apoptosis in human SW620 cells assessed as necrotic cells at 2.5 uM after 72 hrs by Annexin V-FITC/propidium iodide staining based flow cytometry (reference value: 0.27%); format: functional
[27] = tested on: SW-620; experiment: Induction of apoptosis in human SW620 cells assessed as early apoptotic cells at 5 uM after 72 hrs by Annexin V-FITC/propidium iodide staining based flow cytometry (reference value: 2.1%); format: functional
[28] = tested on: SW-620; experiment: Induction of apoptosis in human SW620 cells assessed as late apoptotic cells at 5 uM after 72 hrs by Annexin V-FITC/propidium iodide staining based flow cytometry (reference value: 0.29%); format: functional
[29] = tested on: SW-620; experiment: Induction of apoptosis in human SW620 cells assessed as live cells at 10 uM after 72 hrs by Annexin V-FITC/propidium iodide staining based flow cytometry (reference value: 97.34%); format: functional
[30] = tested on: SW-620; experiment: Induction of apoptosis in human SW620 cells assessed as late apoptotic cells at 10 uM after 72 hrs by Annexin V-FITC/propidium iodide staining based flow cytometry (reference value: 0.29%); format: functional
[31] = tested on: SW-620; experiment: Induction of apoptosis in human SW620 cells assessed as necrotic cells at 10 uM after 72 hrs by Annexin V-FITC/propidium iodide staining based flow cytometry (reference value: 0.27%); format: functional

Row | SMILES | IC50 [1] | IC50 [2] | IC50 [3] | inhibition at 20 µM [4] | inhibition at 20 µM [5] | inhibition at 20 µM [6] | Activity [7] | Activity [8] | Activity [9] | Activity [10] | Activity [11] | Activity [12] | Activity [13] | Activity [14] | Activity [15] | Activity [16] | Activity [17] | Activity [18] | Activity [19] | Activity [20] | further results
1 | COc1ccc(/C=C2\CCC/C(=C\c3cccc(O)c3)C2=O)cc1OC | 4.3 µM | 1.8 µM | 6.8 µM | > 50% | > 50% | > 50% | 96.2% | 4.33% | 93.7% | 0.64% | 73.65% | 50.73% | 0.23% | 3.83% | 36.63% | 12.04% | 40.61% | 2.86% | 92.34% | 5.22% | Activity [21]: 1.82%; Activity [22]: 0.63%; Activity [23]: 63.72%; Activity [24]: 4.52%; Activity [25]: 4.57%; Activity [26]: 0.78%; Activity [27]: 10.2%; Activity [28]: 81.02%; Activity [29]: 2.19%; Activity [30]: 95.18%; Activity [31]: 0.22%
2 | COc1ccc(/C=C2\CCC/C(=C\c3cc(OC)c(OC)c(OC)c3)C2=O)cc1OC | 2.9 µM | 1.7 µM | 5.8 µM | > 50% | > 50% | > 50% | 89.83% | 9.26% | 86.22% | 1% | 55.03% | 46.2% | 0.82% | 6.7% | 26.23% | 12% | 60.42% | 1.55% | 34.33% | 4.06% | Activity [21]: 1.3%; Activity [22]: 0.35%; Activity [23]: 66.34%; Activity [24]: 14.37%; Activity [25]: 17.24%; Activity [26]: 1.36%; Activity [27]: 3.48%; Activity [28]: 93%; Activity [29]: 2.37%; Activity [30]: 94.51%; Activity [31]: 0.24%
